Reference: ChEMBL document CHEMBL1821687, “Discovery, synthesis, and biological evaluation of novel SMN protein modulators” (J Med Chem, 2011)
Calls of active or inactive are those of the source. No cut-off for these calls is given here.

Key:
[1] = biological target: Survival motor neuron protein (Homo sapiens) (UniProt Q16637); test: Activation of SMN in human fibroblast cells obtained from type 1 SMA patients assessed as increase in SMN protein level by quantitative Western blot method; assay type: cell-based
Survival motor neuron protein (Homo sapiens), sequence (Q16637 whole entry): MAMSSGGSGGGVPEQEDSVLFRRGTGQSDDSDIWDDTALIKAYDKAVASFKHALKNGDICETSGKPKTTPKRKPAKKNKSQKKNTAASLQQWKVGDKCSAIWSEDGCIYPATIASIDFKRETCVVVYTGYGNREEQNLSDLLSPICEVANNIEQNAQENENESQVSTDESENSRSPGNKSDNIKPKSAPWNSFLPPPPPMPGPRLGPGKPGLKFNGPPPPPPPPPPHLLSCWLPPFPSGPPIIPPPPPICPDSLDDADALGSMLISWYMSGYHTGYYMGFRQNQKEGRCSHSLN
In short: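 Type I SMA patient fibroblasts (3813 line) were seeded at 8,000 cells/cm2 24 h before dosing, with medium and compound renewed every 24 h for 72 h. Lysates (10 µg protein/lane) were immunoblotted for SMN (4f11 antibody) and α-tubulin. Band intensity was normalized to tubulin and expressed as fold over the DMSO control.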

[2] = biological target: Survival motor neuron protein (Homo sapiens) (UniProt Q16637); test: Activation of SMN expressed in HEK293 cells by SMN2-promotor driven luciferase reporter gene assay; assay type: cell-based
In short: (§1)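 HEK-293 cells stably carrying the SMN2 reporter construct, kept in DMEM with 10% FCS, glutamax, pyruvate, pen/strep and 200 µg/mL hygromycin, and assayed without hygromycin. 2,000 cells/well were plated and adhered overnight at 37 °C, 5% CO2. Compounds were added as a 7-point titration, 50 µM to 25 nM final, in 0.46% DMSO, for 30–36 h. OneGlo luminescence was normalized to 4.5 mM sodium butyrate (100%) and DMSO (0%).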

[3] = biological target: Survival motor neuron protein (Homo sapiens) (UniProt Q16637); test: Activation of SMN expressed in HEK293 cells assessed as rate of induction by SMN2-promotor driven luciferase reporter gene assay relative to basal level; assay type: cell-based; set-up: concentration or dose not given beside the values; in short: as §1
Caco-2 [4] = test: Apparent permeability from apical side to basolateral side of human Caco2 cells at 10 uM; assay type: ADME, cell-based; conditions: caco-2, 10 µM
[5] = biological target: Survival motor neuron protein (Homo sapiens) (UniProt Q16637); test: Activation of SMN expressed in HEK293 cells assessed as concentration required to reach 50% of maximum luciferase signal by SMN2-promotor driven luciferase reporter gene assay; assay type: cell-based; in short: as §1
Caco-2 [6] = test: Apparent permeability from basolateral side to apical side of human Caco2 cells at 10 uM; assay type: ADME, cell-based; conditions: caco-2, 10 µM
[7] = biological target: T1, Luciferin 4-monooxygenase (Luciola lateralis, UniProt Q01158); test: Inhibition of fire fly luciferase; set-up: species or system Aquatica lateralis
T1 sequence (Q01158 whole entry): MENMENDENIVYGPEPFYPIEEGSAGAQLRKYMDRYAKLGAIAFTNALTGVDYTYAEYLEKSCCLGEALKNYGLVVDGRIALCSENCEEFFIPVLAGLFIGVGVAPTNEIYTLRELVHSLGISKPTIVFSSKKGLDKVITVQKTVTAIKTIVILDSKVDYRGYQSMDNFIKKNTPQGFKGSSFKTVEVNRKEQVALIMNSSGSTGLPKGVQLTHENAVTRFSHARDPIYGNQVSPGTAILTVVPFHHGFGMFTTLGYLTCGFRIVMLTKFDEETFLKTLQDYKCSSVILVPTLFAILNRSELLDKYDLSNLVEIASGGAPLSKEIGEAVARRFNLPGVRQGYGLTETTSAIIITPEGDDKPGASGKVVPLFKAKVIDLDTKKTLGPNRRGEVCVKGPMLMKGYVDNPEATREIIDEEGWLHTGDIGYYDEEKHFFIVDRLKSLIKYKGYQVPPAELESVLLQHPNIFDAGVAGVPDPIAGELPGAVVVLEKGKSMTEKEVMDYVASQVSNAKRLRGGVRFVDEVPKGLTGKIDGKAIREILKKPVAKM

Liver = test: Half-life in mouse liver microsome at 1 uM; assay type: ADME; conditions: microsomes
[8] = Plasma concentration in Swiss albino mouse at 30 mg/kg, po after 0.083 hrs; assay type: ADME, organism-based; set-up: dose 30 mg/kg, route oral
Brain [9] = test: Drug level in Swiss albino mouse brain at 30 mg/kg, po after 2 hrs; assay type: ADME, organism-based; set-up: dose 30 mg/kg, route oral; conditions: in vivo
In short: (§2)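 Male Swiss Albino mice received a single 30 mg/kg oral gavage dose. Compound levels were measured in plasma and brain over time, and PK parameters were derived from the concentration–time data.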

[10] = Plasma concentration in Swiss albino mouse at 30 mg/kg, po after 4 hrs; assay type: ADME, organism-based; set-up: dose 30 mg/kg, route oral; in short: as §2
Brain [11] = test: Drug level in Swiss albino mouse brain at 30 mg/kg, po after 1 hr; assay type: ADME, organism-based; set-up: dose 30 mg/kg, route oral; conditions: in vivo; in short: as §2
Brain [12] = test: Drug level in Swiss albino mouse brain at 30 mg/kg, po after 0.083 hr; assay type: ADME, organism-based; set-up: dose 30 mg/kg, route oral; conditions: in vivo
Brain [13] = test: Drug level in Swiss albino mouse brain at 30 mg/kg, po after 8 hrs; assay type: ADME, organism-based; set-up: dose 30 mg/kg, route oral; conditions: in vivo; in short: as §2
[14] = Plasma concentration in Swiss albino mouse at 30 mg/kg, po after 8 hrs; assay type: ADME, organism-based; set-up: dose 30 mg/kg, route oral; in short: as §2
Brain [15] = test: AUC (infinity) in brain of Swiss albino mouse at 30 mg/kg, po; assay type: ADME, organism-based; set-up: time infinity, dose 30 mg/kg, route oral; conditions: in vivo; in short: as §2
[16] = Plasma concentration in Swiss albino mouse at 30 mg/kg, po after 12 hrs; assay type: ADME, organism-based; set-up: dose 30 mg/kg, route oral; in short: as §2
Plasma [17] = test: AUC (infinity) in plasma of Swiss albino mouse at 30 mg/kg, po; assay type: ADME, organism-based; set-up: dose 30 mg/kg, route oral, time infinity; conditions: in vivo; in short: as §2
Plasma [18] = test: Cmax in plasma of Swiss albino mouse at 30 mg/kg, po; assay type: ADME, organism-based; set-up: dose 30 mg/kg, route oral; conditions: in vivo; in short: as §2
Brain [19] = test: AUClast in brain of Swiss albino mouse at 30 mg/kg, po; assay type: ADME, organism-based; set-up: time 0 - last, dose 30 mg/kg, route oral; conditions: in vivo; in short: as §2
Brain [20] = test: Drug level in Swiss albino mouse brain at 30 mg/kg, po after 24 hrs; assay type: ADME, organism-based; set-up: dose 30 mg/kg, route oral; conditions: in vivo; in short: as §2
Brain [21] = test: Drug level in Swiss albino mouse brain at 30 mg/kg, po after 12 hrs; assay type: ADME, organism-based; set-up: dose 30 mg/kg, route oral; conditions: in vivo; in short: as §2
[22] = Ratio of AUC in brain to AUC in plasma in Swiss albino mouse at 30 mg/kg, po; assay type: ADME, organism-based; set-up: dose 30 mg/kg, route oral; conditions: brain and plasma
In short: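 Single oral gavage dose of 30 mg/kg given to male Swiss Albino mice; compound concentrations measured in both plasma and brain, from which brain and plasma exposure parameters were derived; animals observed for behavioural disturbance throughout the study.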

Brain [23] = test: Drug level in Swiss albino mouse brain at 30 mg/kg, po after 0.25 hr; assay type: ADME, organism-based; set-up: dose 30 mg/kg, route oral; conditions: in vivo; in short: as §2
[24] = Plasma concentration in Swiss albino mouse at 30 mg/kg, po after 1 hr; assay type: ADME, organism-based; set-up: dose 30 mg/kg, route oral; in short: as §2
Brain [25] = test: Half-life in brain of Swiss albino mouse at 30 mg/kg, po; assay type: ADME, organism-based; set-up: dose 30 mg/kg, route oral; conditions: in vivo; in short: as §2
[26] = Plasma concentration in Swiss albino mouse at 30 mg/kg, po after 0.25 hrs; assay type: ADME, organism-based; set-up: dose 30 mg/kg, route oral; in short: as §2
[27] = Plasma concentration in Swiss albino mouse at 30 mg/kg, po after 24 hrs; assay type: ADME, organism-based; set-up: dose 30 mg/kg, route oral; in short: as §2
Brain [28] = test: Drug level in Swiss albino mouse brain at 30 mg/kg, po after 4 hrs; assay type: ADME, organism-based; set-up: dose 30 mg/kg, route oral; conditions: in vivo; in short: as §2
Plasma [29] = test: Half-life in plasma of Swiss albino mouse at 30 mg/kg, po; assay type: ADME, organism-based; set-up: dose 30 mg/kg, route oral; conditions: in vivo; in short: as §2
[30] = Plasma concentration in Swiss albino mouse at 30 mg/kg, po after 2 hrs; assay type: ADME, organism-based; set-up: dose 30 mg/kg, route oral; in short: as §2
[31] = Plasma concentration in Swiss albino mouse at 30 mg/kg, po after 0.5 hrs; assay type: ADME, organism-based; set-up: dose 30 mg/kg, route oral; in short: as §2
Brain [32] = test: Cmax in brain of Swiss albino mouse at 30 mg/kg, po; assay type: ADME, organism-based; set-up: dose 30 mg/kg, route oral; conditions: in vivo; in short: as §2
Plasma [33] = test: AUClast in plasma of Swiss albino mouse at 30 mg/kg, po; assay type: ADME, organism-based; set-up: time 0 - last, dose 30 mg/kg, route oral; conditions: in vivo; in short: as §2
Brain [34] = test: Drug level in Swiss albino mouse brain at 30 mg/kg, po after 0.5 hr; assay type: ADME, organism-based; set-up: dose 30 mg/kg, route oral; conditions: in vivo; in short: as §2

## NC(=O)C1CCN(c2nc(-c3ccc(Br)cc3)cs2)CC1
[1]
  Activity: Dose-dependent effect
[2]
  Activity: Active
[3]
  Activity: 268%
Caco-2 [4]
  Papp: 30.7 ×10⁻⁶ cm/s
[5]
  Activity: 1.22 µM
Caco-2 [6]
  Papp: 12.1 ×10⁻⁶ cm/s
[7]
  IC50: Not Active
Liver
  t1/2: 0.2 h

## O=C(C1CCN(c2nc(-c3ccc(Br)cc3)cs2)CC1)N1CCOCC1
[3]
  Activity: 77%
[5]
  Activity: 30.8 µM

## COc1cccc(-c2csc(N3CCC(C(N)=O)CC3)n2)c1
[3]
  Activity: 357%
[5]
  Activity: 1.94 µM

## CC(=O)C1CCN(c2ncc(-c3cccc(N(C)C)c3)s2)CC1
[3]
  Activity: 224%
[5]
  Activity: 3.07 µM

## CN(C)c1cccc(-c2nccc(N3CCC(C(N)=O)CC3)n2)c1
[3]
  Activity: 306%
[5]
  Activity: 12.2 µM

## NC(=O)C1CCN(c2nc(-c3ccc4c(c3)OCC4)cs2)CC1
[3]
  Activity: 401%
[5]
  Activity: 12.2 µM

## CN(C)c1cccc(-c2cnc(N3CCC(c4ncc[nH]4)CC3)s2)c1
[3]
  Activity: 188%
[5]
  Activity: 7.72 µM

## Brc1ccc(-c2csc(N3CCCCC3)n2)cc1
[3]
  Activity: 272%
[5]
  Activity: 19.4 µM

## CC(C)Oc1cccc(-c2cnc(N3CCC(C(N)=O)CC3)s2)c1
[8]
  concentration at 0.083 h: 3720 nM
Brain [9]
  Drug uptake: 0.23 µmol/kg
[10]
  concentration at 4 h: 2.8 nM
Brain [11]
  Drug uptake: 0.6 µmol/kg
Brain [12]
  Drug uptake: 1.28 µmol/kg
Brain [13]
  Drug uptake: 0 µmol/kg
[14]
  concentration at 8 h: 25 nM
[3]
  Activity: 709%
Brain [15]
  AUC: 607 ng·h/mL
Caco-2 [4]
  Papp: 6.1 ×10⁻⁶ cm/s
[16]
  concentration at 12 h: 19 nM
Plasma [17]
  AUC: 1429 ng·h/mL
Plasma [18]
  Cmax: 3720 nM
[5]
  Activity: 0.077 µM
Brain [19]
  AUClast: 546 ng·h/mL
Brain [20]
  Drug uptake: 0.023 µmol/kg
Brain [21]
  Drug uptake: 0 µmol/kg
[22]
  Kp: 0.29
Brain [23]
  Drug uptake: 0.31 µmol/kg
[24]
  concentration at 1 h: 1270 nM
Brain [25]
  t1/2: 5.44 h
Caco-2 [6]
  Papp: 0.3 ×10⁻⁶ cm/s
[26]
  concentration at 0.25 h: 1200 nM
[27]
  concentration at 24 h: 60 nM
Brain [28]
  Drug uptake: 0.083 µmol/kg
Plasma [29]
  t1/2: 5.78 h
[30]
  concentration at 2 h: 600 nM
[31]
  concentration at 0.5 h: 1200 nM
Brain [32]
  Cmax: 1.28 µmol/kg
Plasma [33]
  AUClast: 1857 ng·h/mL
[7]; read-out: IC50
  IC50: 800 nM
Liver
  t1/2: 0.5 h
Brain [34]
  Drug uptake: 0.4 µmol/kg

## NC(=O)C1CCN(c2nc(-c3ccc4occc(=O)c4c3)cs2)CC1
[3]
  Activity: 589%
[5]
  Activity: 15.4 µM

## CNC(=O)C1CCN(c2nc(-c3ccc(Br)cc3)cs2)CC1
[3]
  Activity: 101%
[5]
  Activity: 7.72 µM

## CCOC(=O)C1CCN(c2nc(-c3ccc(Br)cc3)cs2)CC1
[3]
  Activity: 550%
[5]
  Activity: 7.72 µM

## Cc1ccc(-c2ccnc(N3CCC(C(N)=O)CC3)n2)cc1
[3]
  Activity: 444%
[5]
  Activity: 0.387 µM

## NC(=O)C1CCN(c2nc(-c3ccccc3F)cs2)CC1
[3]
  Activity: 274%
[5]
  Activity: 2.44 µM
